Activity calls are given as the source filed them. The calls are words filed in the database; no cut-off is given here.
Key:
[1] = target: Opioid receptors; mu & kappa (Homo sapiens) (UniProt P41145+P35372); assay: Selectivity for kappa opioid receptor over mu opioid receptor expressed in CHO cells; assay type: cell-based
[2] = target: T1, Kappa-type opioid receptor (Homo sapiens, UniProt P41145); assay: Displacement of [3H]U-69593 from human kappa opioid receptors expressed in CHO cell membrane
T1 sequence (P41145 whole entry): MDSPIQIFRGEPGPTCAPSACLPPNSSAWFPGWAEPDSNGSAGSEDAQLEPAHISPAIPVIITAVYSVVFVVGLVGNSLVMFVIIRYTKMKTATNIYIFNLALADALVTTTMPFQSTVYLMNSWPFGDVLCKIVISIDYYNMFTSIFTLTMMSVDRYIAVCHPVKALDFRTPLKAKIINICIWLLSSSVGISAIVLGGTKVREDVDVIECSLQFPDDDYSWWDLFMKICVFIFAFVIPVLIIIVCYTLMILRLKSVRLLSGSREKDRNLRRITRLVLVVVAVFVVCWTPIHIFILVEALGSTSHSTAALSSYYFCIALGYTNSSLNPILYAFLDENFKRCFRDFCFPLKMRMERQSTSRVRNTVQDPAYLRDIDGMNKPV

[3] = target: Delta-type opioid receptor (Homo sapiens, UniProt P41143); assay: Displacement of [3H]naltrindole from human delta opioid receptors expressed in CHO cell membrane
Sequence of Delta-type opioid receptor (P41143 whole entry): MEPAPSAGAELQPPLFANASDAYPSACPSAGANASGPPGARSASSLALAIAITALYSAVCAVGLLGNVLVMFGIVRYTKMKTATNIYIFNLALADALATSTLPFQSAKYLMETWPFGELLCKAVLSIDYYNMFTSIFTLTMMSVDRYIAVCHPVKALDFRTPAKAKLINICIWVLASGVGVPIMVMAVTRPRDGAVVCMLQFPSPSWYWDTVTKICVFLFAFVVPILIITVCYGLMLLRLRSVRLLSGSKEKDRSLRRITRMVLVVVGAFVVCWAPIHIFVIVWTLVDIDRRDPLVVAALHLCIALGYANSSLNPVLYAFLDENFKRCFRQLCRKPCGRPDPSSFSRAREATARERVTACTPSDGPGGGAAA

[4] = target: Opioid receptors; delta & kappa (Homo sapiens) (UniProt P41145+P41143); assay: Selectivity for kappa opioid receptor over delta opioid receptor; assay type: protein assay
Sequence of Opioid receptors; delta & kappa (Homo sapiens) (P41143 whole entry, looked up): as the sequence (P41143 whole entry) above
Sequence of Opioid receptors; delta & kappa (Homo sapiens) (P41145 whole entry, looked up): as the sequence (P41145 whole entry) above

Mu-type opioid receptor [5] = target: T2, Mu-type opioid receptor (Homo sapiens, UniProt P35372); assay: Displacement of [3H]DAMGO from human mu opioid receptors expressed in CHO cell membrane
T2 sequence (P35372 whole entry): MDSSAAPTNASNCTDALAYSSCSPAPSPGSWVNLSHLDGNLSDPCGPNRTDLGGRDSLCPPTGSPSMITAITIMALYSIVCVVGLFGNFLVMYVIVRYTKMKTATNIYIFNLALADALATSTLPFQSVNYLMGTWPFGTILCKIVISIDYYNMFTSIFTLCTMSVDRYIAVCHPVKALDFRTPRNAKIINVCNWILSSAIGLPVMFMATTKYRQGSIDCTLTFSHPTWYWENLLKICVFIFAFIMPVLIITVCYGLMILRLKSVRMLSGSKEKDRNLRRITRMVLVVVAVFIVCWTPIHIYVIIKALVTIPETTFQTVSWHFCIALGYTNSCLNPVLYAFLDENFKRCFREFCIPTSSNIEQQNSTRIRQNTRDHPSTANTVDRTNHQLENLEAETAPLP

Mu-type opioid receptor [6] = target: T2, Mu-type opioid receptor; assay: Agonist activity at human mu opioid receptor expressed in CHO cells assessed as maximal stimulation of [35S]GTP-gamma-S binding; assay type: functional, cell-based
Mu-type opioid receptor [7] = target: T2, Mu-type opioid receptor; assay: Antagonist activity at human mu opioid receptor expressed in CHO cells assessed as DAMGO-stimulated [35S]GTP-gamma-S binding; assay type: functional, cell-based
[8] = target: T1, Kappa-type opioid receptor; assay: Agonist activity at human opioid kappa receptor expressed in CHO cells assessed as maximal stimulation of [35S]GTP-gamma-S binding relative to control; assay type: functional, cell-based
Method in brief: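 CHO cell membranes stably expressing only the human κ opioid receptor were incubated with varying concentrations of each compound. Stimulation of [35S]GTPγS binding was measured, and maximal stimulation was taken as Emax.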

[9] = target: T1, Kappa-type opioid receptor; assay: Agonist activity at huma kappa opioid receptor expressed in CHO cells assessed as […] of [35S]GTP-gamma-S binding; assay type: functional, cell-based
[10] = Displacement of [3H]naltrindole from human delta opioid receptors expressed in CHO cell membrane

Sequence of Opioid receptors; mu & kappa (Homo sapiens) (P35372 whole entry, looked up): as the sequence (P35372 whole entry) above
Sequence of Opioid receptors; mu & kappa (Homo sapiens) (P41145 whole entry, looked up): as the sequence (P41145 whole entry) above

SMILES	Ratio Ki [1]	Ki [2] [nM]	Ki [3] [nM]	Ratio Ki [4]	Ki (Mu-type opioid receptor [5]) [nM]	EC50 (Mu-type opioid receptor [6]) [nM]	Emax (Mu-type opioid receptor [6]) [%]	Activity (Mu-type opioid receptor [7])	Imax (Mu-type opioid receptor [7]) [%]	Emax [8] [%]	EC50 [9] [nM]	IC50 (Mu-type opioid receptor [7]) [nM]	Ki [10] [nM]
CCNC(=O)Oc1ccc2c(c1)C13CCCCC1C(C2)N(C)CC3 (stereo not given)	0.1	36	78	2	4.8								
CCNC(=O)Oc1ccc2c(c1)C13CCCCC1C(C2)N(CC1CCC1)CC3 (stereo not given)	0.9	4.3	27	6	3.7	39	32	inactive	33	61	23		
CNC(=O)Oc1ccc2c(c1)C13CCCCC1C(C2)N(C)CC3 (stereo not given)	0.4	3.3	53	16	1.4	50	71			96	29		
O=C(Nc1ccccc1)Oc1ccc2c(c1)C13CCCCC1C(C2)N(CC1CC1)CC3 (stereo not given)	2.4	0.046	1.6	35	0.11	0.44	39		70	120	0.38	6.4	
CNC(=O)Oc1ccc2c(c1)C13CCCCC1C(C2)N(CC1CC1)CC3 (single isomer, unassigned; (-))	1.6	3.4	42	12	5.3	14	44			78	16		
CNC(=O)Oc1ccc2c(c1)C13CCCCC1C(C2)N(CC1CCC1)CC3 (single isomer, unassigned; (-))	1.5	0.81	30	37	1.2	11	60			88	9.6		
O=C(Nc1ccccc1)Oc1ccc2c(c1)C13CCCCC1C(C2)N(CC1CCC1)CC3 (single isomer, unassigned; (-))	2	0.051	3.9	76	0.12	1.3	80		37	74	2.2	22	
O=C(NCc1ccccc1)Oc1ccc2c(c1)C13CCCCC1C(C2)N(CC1CC1)CC3 (single isomer, unassigned; (-))	2	0.14	2.7	20	0.3	2.2	39		71	130	1.1	16	
O=C(NCc1ccccc1)Oc1ccc2c(c1)C13CCCCC1C(C2)N(CC1CCC1)CC3 (single isomer, unassigned; (-))	0.4	0.3	15	50	0.7	7.1	54		50	110	4.7	260	
CCNC(=O)Oc1ccc2c(c1)C13CCCCC1C(C2)N(CC1CC1)CC3 (single isomer, unassigned; (-))	2	0.14	2.8	20	0.29	2.4	40		68	140	1.2	10	
Oc1ccc2c(c1)[C@@]13CCCC[C@H]1[C@@H](C2)N(CC1CCC1)CC3 [BUTORPHAN]													5.9
Oc1ccc2c(c1)[C@@]13CCCC[C@H]1[C@@H](C2)N(CC1CC1)CC3 [CYCLORPHAN]													1.9
